In data set [1] the test system is Cryptococcus gattii. The experiment in a line: In vitro susceptibility testing. It counts as cell-based. An outline of the steps:
(§1)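 Inoculum prepared per CLSI M27-A3. Plates incubated at 37°C with 5% CO2 for 24 to 96 h. MIC was the lowest concentration inhibiting 50% of growth versus the drug-free control. Minimum fungicidal concentration was also measured: serial dilutions from wells were plated on YPD agar, and MFC was the lowest concentration yielding three or fewer colonies (99% of inoculum killed).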

For data set [2], the system named is Candida albicans. The experiment in a line: In vitro susceptibility testing. Format: cell-based. An outline of the steps:
as §1

For data set [3], the system named is Candida krusei. The experiment in a line: In vitro susceptibility testing. Format: cell-based. In outline: as §1
In data set [4] the test system is Rhizopus oryzae. The experiment in a line: In vitro susceptibility testing. The following applies: FTL strains (3). It counts as cell-based. An outline of the steps: as §1
Data set [5] has as its system Blastomyces dermatitis. The experiment in a line: In vitro susceptibility testing. It counts as cell-based. The following applies: FTL strains (10). An outline of the steps:
as §1

Data set [6] relates to Coccidioides spp. Format: cell-based.
Data set [7] has as its system C. albicans, Candida parapsilosis, Paecilomyces variotii. The experiment in a line: MIC, poor activity. It counts as cell-based. An outline of the steps:
as §1

The test system of data set [8] is Candida spp. The experiment in a line: In vitro susceptibility. It counts as cell-based. The following applies: most Candida spp. examined. In outline:
as §1

Data set [9] has as its system C. albicans SC 5314. The experiment in a line: Mouse model of invasive candidiasis. It counts as in vivo, mouse (CBA/J). The following applies: after 21 days of infection; 1.2 mg/kg/day i.p.; 8 mice per group. In outline:
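Female CBA/J mice, 8 weeks old (8 per group), were infected i.v. with 100 µl containing 10^5 C. albicans SC-5314. Test compound was given i.p. at 1.2 mg/kg/day in 100 µl PBS with 0.4% DMSO immediately after inoculation; untreated mice received vehicle. Survival was monitored. Organs of survivors were homogenized in 10 ml PBS, diluted tenfold, and plated on YPD at 30°C for 72 h for CFU.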

The nature of data set [10]: In vivo toxicity, blood work. The arrangement: species or system mouse (CBA/J). In outline:
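Female CBA/J mice, 4 weeks old: five received 1.2 mg/kg/day test compound for 60 days, and three controls received a daily solvent injection. On day 60, blood was collected into one K2EDTA tube and one plain tube allowed to clot.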

The nature of data set [11]: Pharmacokinetics of BHBM in mice. It counts as in vivo, mouse (C3H/HeN). The following applies: for half-life: C3H/HeN, mouse, plasma, ip, IS/IN mice. In outline:
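Test compound was dissolved at 10 mg/ml (stock) in cremophor-ethanol 1:1 and diluted in PBS to 200 or 400 µg/ml. C3H/HeN mice (n = 3), either healthy or immunocompromised and P. murina-infected, received 0.8 or 1.6 mg/kg i.v. (tail vein) or i.p. in 100 µl. Blood was taken into K2EDTA predose and at 0.5, 1, 2, 4, 8, 12 and 24 h, and plasma stored at −80°C. t1/2 = 0.693/λz.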

Data set [12] deals with GlcCer synthesis in C. albicans cells. The experiment in a line: GlcCer synthesis in C. albicans. The following applies: in vitro treatment; data not shown. Format: cell-based.
For data set [13], the system named is S. cerevisiae RYO0622 strain. The experiment in a line: IC100 prescreening. Format: cell-based, Saccharomyces cerevisiae. To be noted: solid SC medium, 2 days, 30°C. An outline of the steps: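 S. cerevisiae RYO0622 cells (20 µl at OD600 10−4) spotted on solid SC medium alone, with DMSO, or with test compound at 67, 133, 266, 533 and 1,066 µg/ml in a 48-well plate. Incubation 2 days at 30°C in the dark. IC100 taken as the concentration giving 100% growth inhibition.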

Each structure is given as a SMILES string. In brackets after ≈: the same amount, converted by molar mass. Bounds are passed on as bounds.

By MIC is commonly meant the lowest concentration found to suppress growth. High values mean a less susceptible organism, low ones a more susceptible organism. As a reminder, the half-life is the time needed for the level to fall by half in the phase considered. Read a low half-life as fast loss.

Take `Cc1ccccc1C(=O)NN=Cc1ccc(O)c(Br)c1` [BHBM, N′-(3-bromo-4-hydroxybenzylidene)-2-methylbenzohydrazide]: the MIC range is 0.5−2 µg/ml in data set [1] (FTL strains (10)); 0.5−1 µg/ml in data set [1] (MDPL strains (3)); above 32 µg/mL in data set [2] (FTL strains (3)); above 32 µg/mL in data set [2] (MDPL strains (5)); 16 µg/mL (≈ 48 µM) in data set [3] (ATCC 6258 (MDPL strain)); 32 µg/mL (≈ 96 µM) in [3] (MDPL strain (1)). For the same compound, the MIC range was 8 µg/mL (≈ 24 µM) in data set [3] (QC FTL strains), 2 µg/mL (≈ 6 µM) in [4], 0.5−1 µg/ml in [5] and 8 to 16 µg/mL in data set [6]. The same compound showed an MIC in [7] above 32 µg/mL. Moreover, the in vitro susceptibility entry in data set [8] is listed as “resistant”. For the same compound, the mice still alive in data set [9] is on record as 62.5%. In addition, the “all other blood parameters for liver and kidney function” value in [10] (after 60 days of treatment) is given as “normal”. For the same compound, the “liver aspartate aminotransferase (AST)” value in data set [10] (after 60 days of treatment, 1.2 mg/kg/day, untreated 50 ± 9) stood at 125 ± 75 U/liter. The tolerability in animals entry in data set [10] (mouse, in vivo) was “well tolerated”. For the same compound, the half-life in data set [11] (0.8 mg/kg, T1/2, IP 0.8 mg/kg (low dose)) was 47.4 min; in data set [11] (1.6 mg/kg, T1/2, IP 1.6 mg/kg (high dose)), 50.4 min. In addition, the “distribution to brain tissue” value in data set [11] (upon administration, data not shown) is “readily found in brain tissue”. Also, in [12], the GlcCer synthesis entry is on record as “inhibited GlcCer synthesis in a dose-dependent manner”. In [13], the “100% inhibitory concentration (IC100)” value amounted to 133 µg/mL.

The values are drawn from PMC4479701 (mBio, 2015).
